Experimental data taken from ChEMBL document CHEMBL3525900, “Pharmacokinetics, distribution, and metabolism of [14C]sunitinib in rats, monkeys, and humans” (Drug Metab Dispos, 2012).

Columns and labels:
Blood = assay: Drug concentration in female albino rat blood assessed as radioactivity per gram of tissue at 20 mg/kg administered as single dose via gastric gavage measured after 3 hrs by autoradiographic analysis; format: ADME, organism-based; design: dose 20 mg/kg, dosed compound name [14C]Sunitinib; settings: in vivo, po
Procedure, shortened: (§1)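 Sprague Dawley (albino) rats, ca 7-8 weeks old, received a single gastric-gavage dose of [14C]sunitinib L-malate at 20 mg/kg (15 mg freebase/kg, 100 µCi/kg). One animal per sex killed by CO2 at 3, 6, 24, 72 and 168 h, then frozen in CO2/hexane. 30 µm sagittal sections were cut and freeze-dried. Radioactivity per gram quantified by whole-body autoradiography using regression against standards. LOQ 0.04–0.06 µg freebase equiv/g.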

[1] = Drug concentration in female Lister Hooded pigmented rat bone marrow assessed as radioactivity per gram of tissue at 20 mg/kg administered as single dose via gastric gavage measured after 24 hrs by autoradiographic analysis; format: ADME, organism-based; design: dose 20 mg/kg, dosed compound name [14C]Sunitinib; settings: in vivo, po
Procedure, shortened: (§2)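 Lister Hooded (pigmented) rats, ca 7-8 weeks old, acclimated 7 days, given [14C]sunitinib L-malate by gastric gavage at 20 mg/kg (15 mg freebase/kg, 100 µCi/kg). One male and one female killed by CO2 at 24, 72, 168 and 336 h. Carcasses frozen in solid CO2/hexane and embedded in frozen cellulose. 30 µm sagittal cryosections were freeze-dried. Tissue radioactivity measured by quantitative whole-body autoradiography against calibration standards, with background subtracted.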

[2] = Drug recovery in feces of female Sprague-Dawley rat at 15 mg/kg, po administered as single dose during 0 to 72 hrs by liquid scintillation counting; format: ADME, organism-based; design: dose 15 mg/kg, dosed compound name [14C]Sunitinib, route oral; settings: in vivo
[3] = Drug concentration in female albino rat bone marrow assessed as radioactivity per gram of tissue at 20 mg/kg administered as single dose via gastric gavage measured after 6 hrs by autoradiographic analysis; format: ADME, organism-based; design: dose 20 mg/kg, dosed compound name [14C]Sunitinib; settings: in vivo, po; procedure, shortened: as §1
[4] = Drug concentration in female albino rat bladder assessed as radioactivity per gram of tissue at 20 mg/kg administered as single dose via gastric gavage measured after 72 hrs by autoradiographic analysis; format: ADME, organism-based, Urinary bladder; design: dose 20 mg/kg, dosed compound name [14C]Sunitinib; settings: in vivo, po; procedure, shortened: as §1
[5] = Drug recovery in feces of female cynomolgus monkey at 6 mg/kg, po administered as single dose during 0 to 336 hrs by liquid scintillation counting; format: ADME, organism-based, Macaca fascicularis; design: dose 6 mg/kg, dosed compound name [14C]Sunitinib, route oral; settings: in vivo
[6] = Drug concentration in female albino rat thyroid gland assessed as radioactivity per gram of tissue at 20 mg/kg administered as single dose via gastric gavage measured after 6 hrs by autoradiographic analysis; format: ADME, organism-based; design: dose 20 mg/kg, dosed compound name [14C]Sunitinib; settings: in vivo, po
[7] = Drug concentration in male Lister Hooded pigmented rat lachrymal gland assessed as radioactivity per gram of tissue at 20 mg/kg administered as single dose via gastric gavage measured after 168 hrs by autoradiographic analysis; format: ADME, organism-based; design: dose 20 mg/kg, dosed compound name [14C]Sunitinib; settings: in vivo, po
Heart [8] = assay: Drug concentration in female albino rat heart assessed as radioactivity per gram of tissue at 20 mg/kg administered as single dose via gastric gavage measured after 3 hrs by autoradiographic analysis; format: ADME, organism-based; design: dose 20 mg/kg, dosed compound name [14C]Sunitinib; settings: in vivo, po
Procedure, shortened: (§3)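 Sprague Dawley albino rats, ca 7-8 weeks old, dosed once by gastric gavage with [14C]sunitinib L-malate (15 mg freebase/kg, 100 µCi/kg). One male and one female killed by CO2 at 3, 6, 24, 72 and 168 h. Carcasses frozen in solid CO2/hexane, embedded and cut into 30 µm sagittal sections, then freeze-dried. Radioactivity quantified by whole-body autoradiography against standards by regression, background subtracted.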

Brain [9] = assay: Drug concentration in female albino rat brain assessed as radioactivity per gram of tissue at 20 mg/kg administered as single dose via gastric gavage measured after 6 hrs by autoradiographic analysis; format: ADME, organism-based; design: dose 20 mg/kg, dosed compound name [14C]Sunitinib; settings: in vivo, po; procedure, shortened: as §1
Adrenal [10] = assay: Drug concentration in female albino rat adrenal assessed as radioactivity per gram of tissue at 20 mg/kg administered as single dose via gastric gavage measured after 3 hrs by autoradiographic analysis; format: ADME, organism-based; design: dose 20 mg/kg, dosed compound name [14C]Sunitinib; settings: in vivo, po; procedure, shortened: as §1
[11] = Drug concentration in male Lister Hooded pigmented rat uveal tract assessed as radioactivity per gram of tissue at 20 mg/kg administered as single dose via gastric gavage measured after 72 hrs by autoradiographic analysis; format: ADME, organism-based; design: dose 20 mg/kg, dosed compound name [14C]Sunitinib; settings: in vivo, po
[12] = Drug concentration in female albino rat brown fat assessed as radioactivity per gram of tissue at 20 mg/kg administered as single dose via gastric gavage measured after 3 hrs by autoradiographic analysis; format: ADME, organism-based, Brown adipose tissue; design: dose 20 mg/kg, dosed compound name [14C]Sunitinib; settings: in vivo, po
Procedure, shortened: (§4)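 Sprague Dawley (albino) and Lister Hooded (pigmented) rats, ca 7-8 weeks old, 179-310 g, acclimated 7 days. Single gavage dose of [14C]sunitinib L-malate (15 mg freebase/kg, 100 µCi/kg). One male and one female killed by CO2 per time point: albino at 3, 6, 24, 72, 168 h; pigmented at 24, 72, 168, 336 h. Carcasses frozen in solid CO2/hexane, 30 µm sagittal sections freeze-dried. Tissue radioactivity read by quantitative whole-body autoradiography against regression of standards, mean background subtracted.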

Kidney = assay: Drug concentration in female Lister Hooded pigmented rat kidney assessed as radioactivity per gram of tissue at 20 mg/kg administered as single dose via gastric gavage measured after 72 hrs by autoradiographic analysis; format: ADME, organism-based; design: dose 20 mg/kg, dosed compound name [14C]Sunitinib; settings: in vivo, po; procedure, shortened: as §2
Thymus = assay: Drug concentration in male albino rat thymus assessed as radioactivity per gram of tissue at 20 mg/kg administered as single dose via gastric gavage measured after 24 hrs by autoradiographic analysis; format: ADME, organism-based; design: dose 20 mg/kg, dosed compound name [14C]Sunitinib; settings: in vivo, po
Stomach = assay: Drug concentration in female albino rat stomach assessed as radioactivity per gram of tissue at 20 mg/kg administered as single dose via gastric gavage measured after 24 hrs by autoradiographic analysis; format: ADME, organism-based; design: dose 20 mg/kg, dosed compound name [14C]Sunitinib; settings: in vivo, po
Adrenal [13] = assay: Drug concentration in male Lister Hooded pigmented rat adrenal assessed as radioactivity per gram of tissue at 20 mg/kg administered as single dose via gastric gavage measured after 24 hrs by autoradiographic analysis; format: ADME, organism-based; design: dose 20 mg/kg, dosed compound name [14C]Sunitinib; settings: in vivo, po
[14] = Drug concentration in male albino rat uveal tract assessed as radioactivity per gram of tissue at 20 mg/kg administered as single dose via gastric gavage measured after 3 hrs by autoradiographic analysis; format: ADME, organism-based; design: dose 20 mg/kg, dosed compound name [14C]Sunitinib; settings: in vivo, po
Heart [15] = assay: Drug concentration in male Lister Hooded pigmented rat heart assessed as radioactivity per gram of tissue at 20 mg/kg administered as single dose via gastric gavage measured after 24 hrs by autoradiographic analysis; format: ADME, organism-based; design: dose 20 mg/kg, dosed compound name [14C]Sunitinib; settings: in vivo, po
Brain [16] = assay: Drug concentration in female albino rat brain assessed as radioactivity per gram of tissue at 20 mg/kg administered as single dose via gastric gavage measured after 24 hrs by autoradiographic analysis; format: ADME, organism-based; design: dose 20 mg/kg, dosed compound name [14C]Sunitinib; settings: in vivo, po; procedure, shortened: as §1
Adrenal [17] = assay: Drug concentration in female albino rat adrenal assessed as radioactivity per gram of tissue at 20 mg/kg administered as single dose via gastric gavage measured after 168 hrs by autoradiographic analysis; format: ADME, organism-based; design: dose 20 mg/kg, dosed compound name [14C]Sunitinib; settings: in vivo, po; procedure, shortened: as §1
Pancreas = assay: Drug concentration in female albino rat pancreas assessed as radioactivity per gram of tissue at 20 mg/kg administered as single dose via gastric gavage measured after 6 hrs by autoradiographic analysis; format: ADME, organism-based; design: dose 20 mg/kg, dosed compound name [14C]Sunitinib; settings: in vivo, po; procedure, shortened: as §4
Ovary = assay: Drug concentration in female albino rat ovary assessed as radioactivity per gram of tissue at 20 mg/kg administered as single dose via gastric gavage measured after 6 hrs by autoradiographic analysis; format: ADME, organism-based, Female gonad; design: dose 20 mg/kg, dosed compound name [14C]Sunitinib; settings: in vivo, po; procedure, shortened: as §3
Lung = assay: Drug concentration in female albino rat lung assessed as radioactivity per gram of tissue at 20 mg/kg administered as single dose via gastric gavage measured after 3 hrs by autoradiographic analysis; format: ADME, organism-based; design: dose 20 mg/kg, dosed compound name [14C]Sunitinib; settings: in vivo, po; procedure, shortened: as §3
[18] = Drug concentration in male albino rat bone marrow assessed as radioactivity per gram of tissue at 20 mg/kg administered as single dose via gastric gavage measured after 24 hrs by autoradiographic analysis; format: ADME, organism-based; design: dose 20 mg/kg, dosed compound name [14C]Sunitinib; settings: in vivo, po
Liver = assay: Drug concentration in male albino rat liver assessed as radioactivity per gram of tissue at 20 mg/kg administered as single dose via gastric gavage measured after 3 hrs by autoradiographic analysis; format: ADME, organism-based; design: dose 20 mg/kg, dosed compound name [14C]Sunitinib; settings: in vivo, po
Rattus norvegicus = assay: Drug recovery in cage residue of female Sprague-Dawley rat at 15 mg/kg, po administered as single dose during 0 to 72 hrs by liquid scintillation counting; format: ADME, organism-based; design: dose 15 mg/kg, dosed compound name [14C]Sunitinib, route oral; settings: in vivo

Q: With CCN(CC)CCNC(=O)c1c(C)[nH]c(/[14CH]=C2\C(=O)Nc3ccc(F)cc32)c1C.O=C(O)C[C@H](O)C(=O)O as the molecule, how does the Radiolabel recovery (Blood) read?
A: 1.66 ugequiv

Q: What about the Radiolabel recovery [1] of the same molecule?
A: 0.74 ugequiv

Q: And the Radiolabel recovery [2]?
A: 71.1%

Q: What about the Radiolabel recovery [3] of the same molecule?
A: 7.51 ugequiv

Q: What about the Radiolabel recovery [4] of the same molecule?
A: 0.14 ugequiv

Q: And the Radiolabel recovery [5]?
A: 84.1%

Q: And the Radiolabel recovery [6]?
A: 11.23 ugequiv

Q: What about the Radiolabel recovery [7] of the same molecule?
A: 0.06 ugequiv

Q: What about the Radiolabel recovery (Heart [8]) of the same molecule?
A: 7.31 ugequiv

Q: And the Radiolabel recovery (Brain [9])?
A: 0.43 ugequiv

Q: And the Radiolabel recovery (Adrenal [10])?
A: 29.98 ugequiv

Q: What about the Radiolabel recovery [11] of the same molecule?
A: 147.37 ugequiv

Q: And the Radiolabel recovery [12]?
A: 10.63 ugequiv

Q: What about the Radiolabel recovery (Kidney) of the same molecule?
A: 0.19 ugequiv

Q: What about the Radiolabel recovery (Thymus) of the same molecule?
A: 0.58 ugequiv

Q: What about the Radiolabel recovery (Stomach) of the same molecule?
A: 1.21 ugequiv

Q: And the Radiolabel recovery (Adrenal [13])?
A: 4.3 ugequiv

Q: And the Radiolabel recovery [14]?
A: 2.63 ugequiv

Q: What about the Radiolabel recovery (Heart [15]) of the same molecule?
A: 0.43 ugequiv

Q: What about the Radiolabel recovery (Brain [16]) of the same molecule?
A: 0.07 ugequiv

Q: And the Radiolabel recovery (Adrenal [17])?
A: 0.33 ugequiv

Q: And the Radiolabel recovery (Pancreas)?
A: 11.3 ugequiv

Q: And the Radiolabel recovery (Ovary)?
A: 11.63 ugequiv

Q: And the Radiolabel recovery (Lung)?
A: 28.98 ugequiv

Q: And the Radiolabel recovery [18]?
A: 0.38 ugequiv

Q: And the Radiolabel recovery (Liver)?
A: 15.71 ugequiv

Q: And the Radiolabel recovery (Rattus norvegicus)?
A: 2.2%
